Key:
ABCG2 = target: T1, ABCG2 (Homo sapiens, UniProt Q9UNQ0); test: Inhibition of ABCG2 (unknown origin) transfected in HEK293 cells assessed as inhibition of mitoxantrone efflux at 5 uM after 30 mins by flow cytometry relative to control; type: cell-based; settings: HEK293 cells transfected with ABCG2, probe mitoxantrone
T1 sequence (Q9UNQ0 whole entry): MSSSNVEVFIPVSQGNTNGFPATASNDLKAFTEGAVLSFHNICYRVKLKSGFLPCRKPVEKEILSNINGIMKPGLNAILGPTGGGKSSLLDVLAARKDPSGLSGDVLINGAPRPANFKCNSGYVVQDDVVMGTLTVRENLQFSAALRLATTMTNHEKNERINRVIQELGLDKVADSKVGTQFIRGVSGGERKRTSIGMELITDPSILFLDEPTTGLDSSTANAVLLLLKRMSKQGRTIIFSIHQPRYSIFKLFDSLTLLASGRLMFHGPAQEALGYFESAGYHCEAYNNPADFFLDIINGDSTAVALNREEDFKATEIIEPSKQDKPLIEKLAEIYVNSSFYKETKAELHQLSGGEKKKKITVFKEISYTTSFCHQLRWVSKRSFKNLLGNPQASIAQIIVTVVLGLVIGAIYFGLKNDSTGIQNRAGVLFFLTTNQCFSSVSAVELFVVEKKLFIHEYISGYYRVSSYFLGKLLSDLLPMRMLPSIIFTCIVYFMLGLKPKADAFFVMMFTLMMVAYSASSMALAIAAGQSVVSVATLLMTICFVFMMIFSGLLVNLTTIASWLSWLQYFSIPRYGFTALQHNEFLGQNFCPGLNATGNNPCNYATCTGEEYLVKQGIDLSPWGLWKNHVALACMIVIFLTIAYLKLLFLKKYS
How it was run: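 HEK293-ABCG2 cells (1.5 × 10⁵/well, grown 48 h) exposed to 5 μM mitoxantrone for 30 min at 37 °C with compound (increasing concentrations up to 10 μM); washed, trypsinized, FL4 flow cytometry, ≥10 000 events.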

[1] = target: T2, Broad substrate specificity ATP-binding cassette transporter ABCG2 (Homo sapiens, UniProt Q9UNQ0); test: Inhibition of ABCG2 (unknown origin) transfected in HEK293 cells assessed as inhibition of mitoxantrone efflux after 30 mins by flow cytometry relative to control; type: cell-based
T2 sequence (Q9UNQ0 whole entry): T1 sequence (Q9UNQ0 whole entry)

[2] = target: T2, Broad substrate specificity ATP-binding cassette transporter ABCG2; test: Inhibition of human ABCG2 transfected in Sf9 insect cells assessed as inhibition of basal ATPase activity in absence of substrate drug after 30 mins by colorimetry; settings: sf9, 0.5 h
How it was run: (§1)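 Cholesterol-loaded membranes from Sf9 cells overexpressing human ABCG2 (0.5 mg/mL; 10 μg/sample) in 50 mM Tris-HCl, 50 mM NaCl, pH 8.0, with or without 0.33 mM orthovanadate, no transport substrate; started with 3.9 mM ATP-Mg, 30 min at 37 °C; stopped with SDS; phosphate released read with molybdate/ascorbic acid at 880 nm; vanadate-sensitive basal activity taken as 100%.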

[3] = target: T2, Broad substrate specificity ATP-binding cassette transporter ABCG2; test: Inhibition of ABCG2 (unknown origin) transfected in HEK293 cells assessed as inhibition of mitoxantrone efflux at 5 uM after 30 mins in presence of 0.1 uM (2E,2'E)-1,1'-(1,4-Phenylene)bis(3-(2,6-dimethoxyphenyl)-prop-2-en-1-one) by flow cytometry; type: cell-based
[4] = target: ATP-dependent translocase ABCB1 (Homo sapiens, UniProt P08183); test: Inhibition of ABCB1 (unknown origin) transfected in mouse NIH/3T3 cells assessed as inhibition of mitoxantrone efflux up to 10 uM after 30 mins by flow cytometry relative to control; type: cell-based; settings: nih/3t3, 0.5 h
How it was run: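 NIH-3T3-ABCB1 cells (1.5 × 10⁵/well, 48 h, kept in 60 ng/mL colchicine) were given 5 μM mitoxantrone for 30 min at 37 °C with bis-chalcone at 1 or 10 μM. Fluorescence was read by FL4 flow cytometry, ≥10 000 events. Inhibition was expressed relative to parental NIH-3T3 cells, whose maximal accumulation was taken as complete inhibition.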

[5] = target: Multidrug resistance-associated protein 1 (Homo sapiens, UniProt P33527); test: Inhibition of ABCC1 (unknown origin) transfected in HEK293 cells assessed as inhibition of calcein-AM efflux up to 10 uM after 30 mins by flow cytometry relative to control; type: cell-based; settings: hek293, 0.5 h
How it was run: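 HEK293-ABCC1 cells (2 × 10⁵/well, kept in 200 μg/mL hygromycin B) were exposed to 0.2 μM calcein-AM for 30 min at 37 °C with bis-chalcone at 1 or 10 μM. Calcein was read by FL1 flow cytometry, ≥10 000 events. Inhibition was expressed relative to HEK293/pcDNA5 cells, whose maximal accumulation equals complete inhibition.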

[6] = target: T2, Broad substrate specificity ATP-binding cassette transporter ABCG2; test: Inhibition of ABCG2 (unknown origin)-mediated mitoxantrone efflux transfected in HEK293 cells assessed as potentiation of mitoxantrone-induced cytotoxicity at 0.5 uM after 72 hrs by MTT assay; type: cell-based; settings: hek293, 72 h
How it was run: (§2)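 HEK293-ABCG2 and vector-control HEK293-pcDNA3.1 cells were seeded at 1 × 10⁴/well and grown 24 h, then exposed 72 h to mitoxantrone (0–25 nM). ABCG2 cells were also given bis-chalcone at 0.1 or 0.5 μM. MTT was added for 4 h, formazan dissolved in DMSO/ethanol (1:1) and read at 570 nm. IC50 = mitoxantrone concentration giving 50% survival.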

HEK293 [7] = test: Cytotoxicity against HEK293 cells overexpressing ABCG2 at 0.5 uM after 72 hrs by MTT assay; type: ADME, cell-based; settings: human, hek293, 72 h; how it was run: as §2
ABCG2 ATPase [8] = target: T3, ABCG2 ATPase (Homo sapiens, UniProt Q9UNQ0); test: (§3) Inhibition of human ABCG2 ATPase activity transfected in Sf9 insect cells using quercetin as substrate after 30 mins by colorimetry relative to control; settings: human, Sf9 insect cells transfected with human ABCG2, probe quercetin; read-out: Imax
T3 sequence (Q9UNQ0 whole entry): T1 sequence (Q9UNQ0 whole entry)
How it was run: (§4)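 Vanadate-sensitive ATPase of cholesterol-loaded human ABCG2 Sf9 membranes (0.5 mg/mL; 10 μg/sample), 50 mM Tris-HCl/50 mM NaCl pH 8.0, with 2 μM quercetin. ATP-Mg 3.9 mM, 30 min, 37 °C. Phosphate measured colorimetrically at 880 nm. Coupled activity = total minus basal, taken as 100%. IC50 is the concentration giving 50% inhibition.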

[9] = target: T2, Broad substrate specificity ATP-binding cassette transporter ABCG2; test: as §3; how it was run: as §4
ABCG2 ATPase [10] = target: T3, ABCG2 ATPase; test: Activation of human ABCG2 transfected in Sf9 insect cells assessed as stimulation of basal ATPase activity in absence of substrate drug after 30 mins by colorimetry; settings: Sf9 insect cells transfected with human ABCG2, read-out: FC; how it was run: as §1
[11] = tested on: ATP-binding cassette sub-family G member 2 (Homo sapiens); test: Inhibition of ABCG2-mediated mitoxantrone efflux in mitoxantrone-selected human PANC1 cells overexpressing ABCG2; settings: PANC-1
HEK293 [12] = test: Cytotoxicity against HEK293 cells overexpressing ABCG2 after 72 hrs by MTT assay; type: ADME, cell-based; settings: Homo sapiens, HEK293, 72 h; how it was run: as §2
HEK293 [13] = test: Cytotoxicity against HEK293 cells after 72 hrs by MTT assay; type: cell-based; settings: Homo sapiens, HEK293, 72 h; how it was run: as §2

Chain of ATP-dependent translocase ABCB1 (P08183 whole entry): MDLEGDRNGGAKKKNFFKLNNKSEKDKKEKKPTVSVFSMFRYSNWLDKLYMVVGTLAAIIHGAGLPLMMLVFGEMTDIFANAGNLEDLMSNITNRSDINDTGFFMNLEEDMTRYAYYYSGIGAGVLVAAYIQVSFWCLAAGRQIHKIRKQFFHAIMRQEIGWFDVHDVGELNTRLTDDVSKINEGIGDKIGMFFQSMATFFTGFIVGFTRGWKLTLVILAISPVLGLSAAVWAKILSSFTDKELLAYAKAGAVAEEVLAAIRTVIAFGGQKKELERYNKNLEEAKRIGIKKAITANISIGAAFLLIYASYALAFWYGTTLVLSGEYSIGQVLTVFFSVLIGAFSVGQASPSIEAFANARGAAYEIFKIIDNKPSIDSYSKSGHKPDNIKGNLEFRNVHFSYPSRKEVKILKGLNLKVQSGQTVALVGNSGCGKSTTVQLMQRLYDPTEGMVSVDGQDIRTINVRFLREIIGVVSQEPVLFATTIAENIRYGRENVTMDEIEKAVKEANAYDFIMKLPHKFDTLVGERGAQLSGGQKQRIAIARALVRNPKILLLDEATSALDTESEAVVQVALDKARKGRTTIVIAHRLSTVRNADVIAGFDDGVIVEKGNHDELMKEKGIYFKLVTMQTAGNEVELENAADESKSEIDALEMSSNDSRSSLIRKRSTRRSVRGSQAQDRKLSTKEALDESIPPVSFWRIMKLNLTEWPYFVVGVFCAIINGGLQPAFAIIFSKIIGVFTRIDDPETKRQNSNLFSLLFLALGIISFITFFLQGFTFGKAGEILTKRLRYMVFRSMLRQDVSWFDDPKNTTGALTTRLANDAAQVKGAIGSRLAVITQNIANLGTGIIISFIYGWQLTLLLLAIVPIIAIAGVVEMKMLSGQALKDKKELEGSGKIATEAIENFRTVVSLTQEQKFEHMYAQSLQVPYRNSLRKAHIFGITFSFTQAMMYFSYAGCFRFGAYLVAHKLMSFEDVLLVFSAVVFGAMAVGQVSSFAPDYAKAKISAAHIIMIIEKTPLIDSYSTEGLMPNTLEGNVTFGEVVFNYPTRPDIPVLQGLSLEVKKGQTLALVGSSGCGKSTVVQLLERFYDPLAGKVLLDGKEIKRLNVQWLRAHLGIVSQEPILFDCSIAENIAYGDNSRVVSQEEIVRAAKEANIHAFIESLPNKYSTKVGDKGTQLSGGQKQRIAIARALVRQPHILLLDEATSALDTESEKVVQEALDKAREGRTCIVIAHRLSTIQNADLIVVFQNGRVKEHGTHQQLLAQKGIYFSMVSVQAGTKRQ
Chain of Multidrug resistance-associated protein 1 (P33527 whole entry): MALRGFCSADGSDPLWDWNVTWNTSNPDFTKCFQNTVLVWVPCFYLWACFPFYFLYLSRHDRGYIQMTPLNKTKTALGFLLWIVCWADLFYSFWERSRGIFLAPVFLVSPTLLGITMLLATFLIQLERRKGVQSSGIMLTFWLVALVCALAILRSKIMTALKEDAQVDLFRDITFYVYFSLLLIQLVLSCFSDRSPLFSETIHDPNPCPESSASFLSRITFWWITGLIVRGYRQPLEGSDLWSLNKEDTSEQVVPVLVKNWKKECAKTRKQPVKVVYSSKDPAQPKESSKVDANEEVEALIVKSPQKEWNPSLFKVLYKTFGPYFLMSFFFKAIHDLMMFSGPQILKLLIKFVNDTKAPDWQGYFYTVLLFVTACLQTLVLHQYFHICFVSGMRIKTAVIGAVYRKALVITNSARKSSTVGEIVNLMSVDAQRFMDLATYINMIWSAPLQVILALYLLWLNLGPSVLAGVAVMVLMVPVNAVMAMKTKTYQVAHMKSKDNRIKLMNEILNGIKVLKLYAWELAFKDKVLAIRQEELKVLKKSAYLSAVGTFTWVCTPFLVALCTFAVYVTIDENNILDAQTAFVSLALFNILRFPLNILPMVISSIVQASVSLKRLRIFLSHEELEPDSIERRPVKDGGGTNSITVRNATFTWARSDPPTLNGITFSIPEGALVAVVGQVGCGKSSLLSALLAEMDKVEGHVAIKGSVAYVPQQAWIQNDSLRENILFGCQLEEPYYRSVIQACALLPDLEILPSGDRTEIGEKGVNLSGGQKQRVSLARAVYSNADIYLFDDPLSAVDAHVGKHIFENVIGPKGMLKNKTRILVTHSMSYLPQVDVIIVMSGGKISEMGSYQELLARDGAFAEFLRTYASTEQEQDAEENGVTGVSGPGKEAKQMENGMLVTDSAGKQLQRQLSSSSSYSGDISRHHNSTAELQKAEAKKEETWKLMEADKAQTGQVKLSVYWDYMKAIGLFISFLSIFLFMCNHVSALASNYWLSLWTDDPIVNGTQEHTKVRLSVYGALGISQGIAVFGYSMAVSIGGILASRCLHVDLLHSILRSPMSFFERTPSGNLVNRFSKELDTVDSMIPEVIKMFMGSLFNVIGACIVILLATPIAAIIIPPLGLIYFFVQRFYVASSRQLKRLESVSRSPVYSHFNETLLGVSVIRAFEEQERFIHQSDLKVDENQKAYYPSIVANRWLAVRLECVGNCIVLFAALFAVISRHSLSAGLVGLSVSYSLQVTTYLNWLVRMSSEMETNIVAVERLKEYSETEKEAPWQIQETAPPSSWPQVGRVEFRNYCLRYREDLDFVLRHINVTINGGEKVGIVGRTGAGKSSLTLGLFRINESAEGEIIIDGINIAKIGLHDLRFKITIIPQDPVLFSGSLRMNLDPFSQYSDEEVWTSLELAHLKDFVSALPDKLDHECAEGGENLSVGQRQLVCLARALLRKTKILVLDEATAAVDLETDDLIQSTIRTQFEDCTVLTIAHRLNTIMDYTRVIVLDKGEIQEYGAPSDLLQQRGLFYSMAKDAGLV

SMILES | inhibition at 0.5 h, 5 µM (ABCG2) | EC50 [1] | also measured
COc1ccc(OC)c(C(=O)/C=C/c2ccc(/C=C/C(=O)c3cc(OC)ccc3OC)cc2)c1 | 74% | 1300 nM | –
COc1ccc(/C=C/C(=O)c2ccc(C(=O)/C=C/c3ccc(OC)c(OC)c3)cc2)cc1OC | 63% | 2100 nM | –
COc1cc(C(=O)/C=C/c2ccc(/C=C/C(=O)c3cc(OC)c(OC)c(OC)c3)cc2)cc(OC)c1OC | 73% | 1100 nM | –
COc1ccc2[nH]cc(CCNC(=O)c3cc(=O)c4c(OCc5ccc(Br)cc5)cccc4o3)c2c1 | – | 94 nM | inhibition (INH) [2]: Active; EC50 [3]: 31 nM
COc1ccc(C(=O)/C=C/c2ccc(/C=C/C(=O)c3ccc(OC)cc3OC)cc2)c(OC)c1 | 86% | 900 nM | –
O=C(/C=C/c1cccc2ccccc12)c1ccc(C(=O)/C=C/c2cccc3ccccc23)cc1 | 13% | – | –
COc1cc(C(=O)/C=C/c2ccc(/C=C/C(=O)c3ccc(O)c(OC)c3)cc2)ccc1O | 28% | – | –
COc1cccc(C(=O)/C=C/c2ccc(/C=C/C(=O)c3cccc(OC)c3)cc2)c1 | 73% | 2300 nM | –
COc1cc(/C=C/C(=O)c2ccc(C(=O)/C=C/c3cc(OC)c(OC)c(OC)c3)cc2)cc(OC)c1OC | 43% | – | –
O=C(/C=C/c1ccc(/C=C/C(=O)c2ccc3c(c2)OCO3)cc1)c1ccc2c(c1)OCO2 | 19% | – | –
COc1cc(OC)cc(C(=O)/C=C/c2ccc(/C=C/C(=O)c3cc(OC)cc(OC)c3)cc2)c1 | 78% | 500 nM | inhibition (INH) [4]: Not Active; inhibition (INH) [5]: Not Active; inhibition (INH) [6]: Active; Activity (HEK293 [7]): Non-toxic; inhibition (INH) [2]: Not Active; Emax at 0.5 h (ABCG2 ATPase [8]): 72%; IC50 [9]: 270 nM; fold induction at 0.5 h (ABCG2 ATPase [10]): 1.8; EC50 [11]: 210 nM
COc1cc(OC)c(C(=O)/C=C/c2ccc(/C=C/C(=O)c3c(OC)cc(OC)cc3OC)cc2)c(OC)c1 | 66% | 1800 nM | –
COc1ccc(OC)c(/C=C/C(=O)c2ccc(C(=O)/C=C/c3cc(OC)ccc3OC)cc2)c1 | 96% | 700 nM | –
CN(C)c1ccc(/C=C/C(=O)c2ccc(C(=O)/C=C/c3ccc(N(C)C)c4ccccc34)cc2)c2ccccc12 | 17% | – | –
COc1ccccc1C(=O)/C=C/c1ccc(/C=C/C(=O)c2ccccc2OC)cc1 | 95% | 1100 nM | –
O=C(/C=C/c1ccc2nccnc2c1)c1ccc(C(=O)/C=C/c2ccc3nccnc3c2)cc1 | 18% | – | –
CN(C)c1ccc(/C=C/C(=O)c2ccc(C(=O)/C=C/c3ccc(N(C)C)cc3)cc2)cc1 | 34% | – | –

SMILES | inhibition at 0.5 h, 5 µM (ABCG2) | EC50 [1] | also measured
COc1ccc(C(=O)/C=C/c2ccc(/C=C/C(=O)c3ccc(OC)cc3)cc2)cc1 | 27% | – | –
O=C(/C=C/c1ccc(/C=C/C(=O)c2ccc3ccccc3c2)cc1)c1ccc2ccccc2c1 | 45% | – | –
O=C(/C=C/c1ccc2c(c1)OCO2)c1ccc(C(=O)/C=C/c2ccc3c(c2)OCO3)cc1 | 11% | – | –
O=C1c2c(O)ccc(O)c2C(=O)c2c(NCCNCCO)ccc(NCCNCCO)c21 [MITOXANTRONE] | – | – | IC50 (HEK293 [12]): 26.6 nM; IC50 (HEK293 [13]): 10 nM
O=C(O)c1ccc(C(=O)/C=C/c2ccc(/C=C/C(=O)c3ccc(C(=O)O)cc3)cc2)cc1 | 0% | – | –
COc1cc(/C=C/C(=O)c2ccc(C(=O)/C=C/c3ccc(O)c(OC)c3)cc2)ccc1O | 0% | – | –
COc1ccc(/C=C/C(=O)c2ccc(C(=O)/C=C/c3ccc(OC)c(OC)c3OC)cc2)c(OC)c1OC | 86% | 1400 nM | –
COc1ccc(/C=C/C(=O)c2ccc(C(=O)/C=C/c3ccc(OC)cc3)cc2)cc1 | 18% | – | –
COc1ccc(C(=O)/C=C/c2ccc(/C=C/C(=O)c3ccc(OC)c(OC)c3)cc2)cc1OC | 97% | 800 nM | –
O=C(/C=C/c1ccc(/C=C/C(=O)c2cccc3ccccc23)cc1)c1cccc2ccccc12 | 23% | – | –
COc1cc(OC)c(OC)cc1/C=C/C(=O)c1ccc(C(=O)/C=C/c2cc(OC)c(OC)cc2OC)cc1 | 96% | 300 nM | –
O=C(/C=C/c1ccc2ccccc2c1)c1ccc(C(=O)/C=C/c2ccc3ccccc3c2)cc1 | 7% | – | –
COc1cc(OC)c(C(=O)/C=C/c2ccc(/C=C/C(=O)c3cc(OC)c(OC)cc3OC)cc2)cc1OC | 41% | – | –
O=C(/C=C/c1ccc(/C=C/C(=O)c2ccccc2)cc1)c1ccccc1 | 25% | – | –
O=C(O)c1ccc(/C=C/C(=O)c2ccc(C(=O)/C=C/c3ccc(C(=O)O)cc3)cc2)cc1 | 2% | – | –
O=C(/C=C/c1ccccc1)c1ccc(C(=O)/C=C/c2ccccc2)cc1 | 13% | – | –
COc1cc(OC)c(/C=C/C(=O)c2ccc(C(=O)/C=C/c3c(OC)cc(OC)cc3OC)cc2)c(OC)c1 | 92% | 400 nM | –
